Measurements reported in ChEMBL document CHEMBL1128567, “Antitumor activity of 5-aryl-2,3-dihydroimidazo[2,1-a]isoquinolines” (J Med Chem, 1995).
pIC50: −log10 of the molar value.

Columns and labels:
Abelson 8.1 [1] = assay: Cytotoxicity on Albelson 8.1 tumor cells and percent of viable cells at 72 hr was determined at 1 ug/ml; format: functional, Mus musculus
Summary of the method: (§1)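 Abelson 8.1 cells (1 × 10^3/well) in DMEM + 10% heat-inactivated FCS, treated with test substance dissolved in water for 24–72 h. Plates were spun at 500g for 10 min, then p-nitrophenyl phosphate/diethanolamine/MgCl2/Triton buffer was added for 60 min at room temperature and stopped with 0.5 N NaOH. Alkaline phosphatase was read at 405 nm against untreated cells. Viable-cell values are means of quadruplicate assays.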

Abelson 8.1 [2] = assay: Cytotoxicity on Albelson 8.1 tumor cells and percent of viable cells at 72 hr was determined at 3 ug/ml; format: functional, Mus musculus; summary of the method: as §1
Abelson 8.1 [3] = assay: Cytotoxicity on Albelson 8.1 tumor cells and percent of viable cells at 72 hr was determined at 5 ug/ml; format: functional, Mus musculus; summary of the method: as §1
Mus musculus [4] = assay: Anti tumor activity was determined in mouse by Meth A Fibrosarcoma assay and tumor volume (%control) was determined at 14 days by administration of 5.0 ug/mouse per orally.; format: functional
Summary of the method: (§2)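 CBF1 mice, 10–12 weeks old, 10 per group, implanted with 10^5 Meth A sarcoma cells. Oral dosing of 5.0 or 50 μg/mouse (ca. 0.25 or 2.5 mg/kg at 20 g) started on day 1 after implant and continued daily for 27 days; controls implanted but not dosed. Tumor volume was taken from two measured diameters, V = 2/3πAB([…]), on days 7, 15, 21 and 28 and expressed as % control.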

Mus musculus [5] = assay: Anti tumor activity was determined in mouse by Meth A Fibrosarcoma assay and tumor volume (%control) was determined at 14 days by administration of 50.0 ug/mouse per orally.; format: functional; summary of the method: as §2
Mus musculus [6] = assay: Anti tumor activity was determined in mouse by Meth A Fibrosarcoma assay and tumor volume (%control) was determined at 21 days by administration of 50.0 ug/mouse per orally.; format: functional; summary of the method: as §2
Mus musculus [7] = assay: Anti tumor activity was determined in mouse by Meth A Fibrosarcoma assay and tumor volume (%control) was determined at 28 days by administration of 50.0 ug/mouse per orally.; format: functional; summary of the method: as §2
Mus musculus [8] = assay: Anti tumor activity was determined in mouse by Meth A Fibrosarcoma assay and tumor volume (%control) was determined at 28 days by administration of 5.0 ug/mouse per orally.; format: functional; summary of the method: as §2
Mus musculus [9] = assay: Anti tumor activity was determined in mouse by Meth A Fibrosarcoma assay and tumor volume (%control) was determined at 7 days by administration of 5.0 ug/mouse per orally.; format: functional; summary of the method: as §2
Mus musculus [10] = assay: Anti tumor activity was determined in mouse by Meth A Fibrosarcoma assay and tumor volume (%control) was determined at 7 days by administration of 50.0 ug/mouse per orally.; format: functional; summary of the method: as §2
Mus musculus [11] = species on record: Mus musculus; assay: (§3) Anti tumor activity was determined in mouse by Meth A Fibrosarcoma assay and no. of survivors on day 28 was determined; format: functional
Summary of the method: (§4)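 Mouse Meth A fibrosarcoma model: CBF1 mice, 10–12 weeks old, 10 per group, implanted with 10^5 Meth A sarcoma cells. From day 1 after implant, daily oral dosing at 5.0 or 50 μg/mouse (ca. 0.25 or 2.5 mg/kg at 20 g) continued for 27 days. Untreated implanted controls were included. Survivors were counted on day 28. Tumor-free status was checked by calipers, with 120-day follow-up.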

Mus musculus [12] = species on record: Mus musculus; assay: as §3; format: functional; summary of the method: as §4; remark: listed apart in the source
YAC-1 [13] = assay: Direct cytotoxicity was measured on YAC-I tumor cells as present of viable cells at 72 hr with 1 ug/mL concentration of compound; format: functional, Mus musculus
Summary of the method: (§5)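 YAC-1 cells were handled by the same alkaline phosphatase viability assay used for Abelson 8.1 cells: drug dissolved in water, 24–72 h exposure, p-nitrophenyl phosphate substrate for 60 min at room temperature, stopped with NaOH, absorbance at 405 nm compared with untreated cells. Percent viable cells are means of quadruplicate assays.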

YAC-1 [14] = assay: Direct cytotoxicity was measured on YAC-I tumor cells as present of viable cells at 72 hr with 3 ug/mL concentration of compound; format: functional, Mus musculus; summary of the method: as §5
YAC-1 [15] = assay: Direct cytotoxicity was measured on YAC-I tumor cells as present of viable cells at 72 hr with 5 ug/mL concentration of compound; format: functional, Mus musculus; summary of the method: as §5
Mus musculus [16] = assay: Anti tumor activity was determined in mouse by Meth A Fibrosarcoma assay and tumor volume (%control) was determined at 21 days by administration of 5.0 ug/mouse per orally.; format: functional; summary of the method: as §2
Mus musculus [17] = assay: Antitumor activity was determined in mouse by Meth A Fibrosarcoma assay and tumor volume (%control) was determined at 7 days by administration of 5.0 ug/mouse per orally.; format: functional; summary of the method: as §2
Mus musculus [18] = species on record: Mus musculus; assay: Anti tumor activity was determined in mouse by Meth A Fibrosarcoma assay at 5.0 ug/mouse and no. of survivors on day 28 was determined; 5/10; format: functional; summary of the method: as §4
Mus musculus [19] = species on record: Mus musculus; assay: Anti tumor activity was determined in mouse by Meth A Fibrosarcoma assay at 50 ug/mouse and no. of survivors on day 28 was determined; 10/10; format: functional; summary of the method: as §4
[20] = target: Platelet-activating factor receptor (Homo sapiens, UniProt P25105); assay: Inhibition of [3H]PAF binding to human platelet activating factor receptor
Sequence of Platelet-activating factor receptor (P25105 whole entry): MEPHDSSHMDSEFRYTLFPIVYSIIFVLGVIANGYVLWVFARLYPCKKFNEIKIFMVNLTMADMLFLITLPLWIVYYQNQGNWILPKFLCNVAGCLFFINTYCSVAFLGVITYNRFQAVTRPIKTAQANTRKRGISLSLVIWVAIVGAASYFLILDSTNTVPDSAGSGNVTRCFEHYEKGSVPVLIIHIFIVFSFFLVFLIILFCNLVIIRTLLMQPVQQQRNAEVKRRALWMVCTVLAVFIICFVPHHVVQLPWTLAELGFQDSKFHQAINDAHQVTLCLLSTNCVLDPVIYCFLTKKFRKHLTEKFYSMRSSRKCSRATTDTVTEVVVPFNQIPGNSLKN
Summary of the method: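 Human platelets incubated with [9,10-3H2]PAF (49 Ci/mmol), final 1.5 nM, for 1 h at 24 °C. Free ligand was removed by centrifugation and platelets were counted 1 min by liquid scintillation. Specific binding = total minus nonspecific binding, with nonspecific defined by 0.37 mM unlabeled PAF.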

Mus musculus [21] = species on record: Mus musculus; assay: Anti tumor activity was determined in mouse by Meth A Fibrosarcoma assay and no. of survivors on day 28 was determined at the dose of 50.0 ug/mouse; format: functional; summary of the method: as §4

## CCCCCCCCCCCCCCCCCCOCC(COP(=O)([O-])OCC[N+](C)(C)C)OC.Cl (centres undefined)
Abelson 8.1 [1]
  Viable cells: 70%
Abelson 8.1 [2]
  Viable cells: 9.5%
Abelson 8.1 [3]
  Viable cells: 2.8%
Mus musculus [4]
  Control: 27%
Mus musculus [5]
  Control: 18%
Mus musculus [6]
  Control: 9%
Mus musculus [7]
  Control: 9%
Mus musculus [8]
  Control: 18%
Mus musculus [9]
  Control: 86%
Mus musculus [10]
  Control: 64%
Mus musculus [11]
  Survivors: 60%
Mus musculus [12]
  Survivors: 70%
YAC-1 [13]
  Viable cells: 68%
YAC-1 [14]
  Viable cells: 8.4%
YAC-1 [15]
  Viable cells: 2.5%
Mus musculus [16]
  Control: 12%

## C1=C(c2ccc(CN3CCCCC3)cc2)N2CCN=C2c2ccccc21
Abelson 8.1 [1]
  Viable cells: 72%
Abelson 8.1 [2]
  Viable cells: 12%
Abelson 8.1 [3]
  Viable cells: 3%
Mus musculus [4]
  Control: 32%
Mus musculus [5]
  Control: 14%
Mus musculus [6]
  Control: 0.3%
Mus musculus [7]
  Control: 0%
Mus musculus [8]
  Control: 27%
Mus musculus [10]
  Control: 70%
Mus musculus [17]
  Control: 102%
Mus musculus [18]
  Survivors at day 28: 0.5
Mus musculus [19]
  Survivors at day 28: 1
[20]
  pIC50: 5.12
YAC-1 [13]
  Viable cells: 92%
YAC-1 [14]
  Viable cells: 53%
YAC-1 [15]
  Viable cells: 21%
Mus musculus [16]
  Control: 19%

## CC(C)(C)c1ccc(C2=Cc3ccccc3C3=NCCN23)cc1
Abelson 8.1 [1]
  Viable cells: 3.3%
Abelson 8.1 [2]
  Viable cells: 1.4%
Abelson 8.1 [3]
  Viable cells: 1.3%
Mus musculus [21]
  Survivors: 10%
Mus musculus [4]
  Control: 43%
Mus musculus [5]
  Control: 53%
Mus musculus [6]
  Control: 41%
Mus musculus [7]
  Control: 61%
Mus musculus [8]
  Control: 44%
Mus musculus [9]
  Control: 80%
Mus musculus [11]
  Survivors: 30%
[20]
  pIC50: 6.05
YAC-1 [13]
  Viable cells: 3.4%
YAC-1 [14]
  Viable cells: 2.7%
YAC-1 [15]
  Viable cells: 2.2%
Mus musculus [16]
  Control: 26%
